PMC3113683 (Biochemistry, 2009)
No end group written: not given here. *: point of attachment. Biotin = O=C1N[C@H]2[C@H](CS[C@H]2CCCCC(=O)*)N1

T1: LYP300 (Homo sapiens, UniProt Q9Y2R2)
T1 sequence (Q9Y2R2 1-300): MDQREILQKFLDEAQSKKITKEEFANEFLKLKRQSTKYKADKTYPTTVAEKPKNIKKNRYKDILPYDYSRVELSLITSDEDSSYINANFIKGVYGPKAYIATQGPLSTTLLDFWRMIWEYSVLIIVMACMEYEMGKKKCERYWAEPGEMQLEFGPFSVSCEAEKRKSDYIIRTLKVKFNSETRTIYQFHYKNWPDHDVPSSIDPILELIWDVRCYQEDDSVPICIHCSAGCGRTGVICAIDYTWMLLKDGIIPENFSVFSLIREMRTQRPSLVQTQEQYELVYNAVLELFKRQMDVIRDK


Key:
LYP300 = target: T1, LYP300; assay: Phosphatase assay, trans effect of peptides on LYP300; assay type: biochemical; conditions: Figure 5A,C; 5 nM LYP300; DiFMUP; Bis-Tris pH 6.0
LYP [1] = assay type: biochemical, human; conditions: Figure 2D; Vmax, 1 nM enzyme, 0.16 mM peptide, triplicate
LYP [2] = assay type: biochemical, human; conditions: Figure 2C; Vmax, 1 nM enzyme, 0.4 mM DiFMUP, triplicate
How it was run: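 FLAG-tagged full-length LYP and C-terminal truncations (aa 1−300, 1−423, 1−517, 1−600) were expressed in baculovirus-infected Sf9 cells. They were purified on M2-FLAG beads, eluted with FLAG peptide plus DTT into 50 mM Tris-HCl pH 8.0, 0.5 mM EDTA, 1 mM DTT (>80% pure). Activity was measured under Vmax conditions in 50−100 mM Bis-Tris pH 6.0, 1−5 mM DTT. DiFMUP hydrolysis was followed continuously by fluorescence (ex 360, em 460 nm), with background subtracted using no-enzyme triplicates.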

[3] = tested on: T cell receptor (TCR) signaling; conditions: T cells; ref [4]-[8]; cited from earlier work
[4] = Gel filtration chromatography; assay type: physicochemical; conditions: Superdex 75 10/300 GL; TNE and phosphatase buffers
LYP [5] = assay: Phosphatase kinetics of LYP300 and LYP320 from E. coli on pTyr peptide; assay type: biochemical, human; conditions: purified from bacterial lysates
LYP [6] = assay: Phosphatase kinetics of LYP300 and LYP320 from E. coli on DiFMUP; assay type: biochemical, human; conditions: purified from bacterial lysates
How it was run: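 LYP300 and LYP320 (aa 1−300, 1−320) expressed in BL21(DE3) from pET28a. Purified by Ni2+-NTA, His tag cleaved with thrombin, protease removed on benzamidine, dialysed into 50 mM Tris-HCl pH 8.0, 0.5 mM EDTA, 1 mM DTT. 5 nM enzyme was assayed in Bis-Tris pH 6.0/DTT over a DiFMUP concentration range. Fluorescence (ex 360, em 460 nm) was read continuously at initial rate. Triplicates were corrected against no-enzyme blanks and fitted to Michaelis–Menten.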

Molecule | Phosphatase activity on pTyr peptide (LYP [1]) | Phosphatase activity on DiFMUP (LYP [2]) | also measured
HSGTESQAKHCIPEKNHTLQ [peptide of amino acids 301−320] | – | – | Inhibition of LYP300 phosphatase activity by peptide (LYP300): substantial inhibition of the phosphatase activity
biotin-ATAPRIDDEIPPPLPVRTPESFIVVEEAGEFSPNVPKSLS (Biotin-ATAPRIDDEIPPPLPVRTPESFIVVEEAGEFSPNVPKSLS) [peptide of amino acids 604−643, reference compound] | – | – | Inhibition of LYP300 phosphatase activity by peptide (LYP300): did not lead to any significant inhibition of the phosphatase activity
LYP423: LYP truncation, amino acids 1−423 (protein, UniProt Q9Y2R2 1-423, looked up, fragment) MDQREILQKFLDEAQSKKITKEEFANEFLKLKRQSTKYKADKTYPTTVAEKPKNIKKNRYKDILPYDYSRVELSLITSDEDSSYINANFIKGVYGPKAYIATQGPLSTTLLDFWRMIWEYSVLIIVMACMEYEMGKKKCERYWAEPGEMQLEFGPFSVSCEAEKRKSDYIIRTLKVKFNSETRTIYQFHYKNWPDHDVPSSIDPILELIWDVRCYQEDDSVPICIHCSAGCGRTGVICAIDYTWMLLKDGIIPENFSVFSLIREMRTQRPSLVQTQEQYELVYNAVLELFKRQMDVIRDKHSGTESQAKHCIPEKNHTLQADSYSPNLPKSTTKAAKMMNQQRTKMEIKESSSFDFRTSEISAKEELVLHPAKSSTSFDFLELNYSFDKNADTTMKWQTKAFPIVGEPLQKHQSLDLGSLLFE | slightly increased activity | slightly increased activity | –
LYP/S227: inactive mutant of LYP (protein, UniProt Q9Y2R2 1-807, looked up, variant C227S) Tyrosine-protein phosphatase …: MDQREILQKFLDEAQSKKITKEEFANEFLKLKRQSTKYKADKTYPTTVAEKPKNIKKNRYKDILPYDYSRVELSLITSDEDSSYINANFIKGVYGPKAYIATQGPLSTTLLDFWRMIWEYSVLIIVMACMEYEMGKKKCERYWAEPGEMQLEFGPFSVSCEAEKRKSDYIIRTLKVKFNSETRTIYQFHYKNWPDHDVPSSIDPILELIWDVRCYQEDDSVPICIHSSAGCGRTGVICAIDYTWMLLKDGIIPENFSVFSLIREMRTQRPSLVQTQEQYELVYNAVLELFKRQMDVIRDKHSGTESQAKHCIPEKNHTLQADSYSPNLPKSTTKAAKMMNQQRTKMEIKESSSFDFRTSEISAKEELVLHPAKSSTSFDFLELNYSFDKNADTTMKWQTKAFPIVGEPLQKHQSLDLGSLLFEGCSNSKPVNAAGRYFNSKVPITRTKSTPFELIQQRETKEVDSKENFSYLESQPHDSCFVEMQAQKVMHVSSAELNYSLPYDSKHQIRNASNVKHHDSSALGVYSYIPLVENPYFSSWPPSGTSSKMSLDLPEKQDGTVFPSSLLPTSSTSLFSYYNSHDSLSLNSPTNISSLLNQESAVLATAPRIDDEIPPPLPVRTPESFIVVEEAGEFSPNVPKSLSSAVKVKIGTSLEWGGTSEPKKFDDSVILRPSKSVKLRSPKSELHQDRSSPPPPLPERTLESFFLADEDCMQAQSIETYSTSYPDTMENSTSSKQTLKTPGKSFTRSKSLKILRNMKKSICNSCPPNKPAESVQSNNSSSFLNFGFANRFSKPKGPRNPPPTWNI | did not exhibit any activity | did not exhibit any activity | –
LYP: lymphoid tyrosine phosphatase LYP, encoded by the PTPN22 gene (protein, UniProt Q9Y2R2 1-807, looked up, HA tag) Tyrosine-protein phosphatase …: MDQREILQKFLDEAQSKKITKEEFANEFLKLKRQSTKYKADKTYPTTVAEKPKNIKKNRYKDILPYDYSRVELSLITSDEDSSYINANFIKGVYGPKAYIATQGPLSTTLLDFWRMIWEYSVLIIVMACMEYEMGKKKCERYWAEPGEMQLEFGPFSVSCEAEKRKSDYIIRTLKVKFNSETRTIYQFHYKNWPDHDVPSSIDPILELIWDVRCYQEDDSVPICIHCSAGCGRTGVICAIDYTWMLLKDGIIPENFSVFSLIREMRTQRPSLVQTQEQYELVYNAVLELFKRQMDVIRDKHSGTESQAKHCIPEKNHTLQADSYSPNLPKSTTKAAKMMNQQRTKMEIKESSSFDFRTSEISAKEELVLHPAKSSTSFDFLELNYSFDKNADTTMKWQTKAFPIVGEPLQKHQSLDLGSLLFEGCSNSKPVNAAGRYFNSKVPITRTKSTPFELIQQRETKEVDSKENFSYLESQPHDSCFVEMQAQKVMHVSSAELNYSLPYDSKHQIRNASNVKHHDSSALGVYSYIPLVENPYFSSWPPSGTSSKMSLDLPEKQDGTVFPSSLLPTSSTSLFSYYNSHDSLSLNSPTNISSLLNQESAVLATAPRIDDEIPPPLPVRTPESFIVVEEAGEFSPNVPKSLSSAVKVKIGTSLEWGGTSEPKKFDDSVILRPSKSVKLRSPKSELHQDRSSPPPPLPERTLESFFLADEDCMQAQSIETYSTSYPDTMENSTSSKQTLKTPGKSFTRSKSLKILRNMKKSICNSCPPNKPAESVQSNNSSSFLNFGFANRFSKPKGPRNPPPTWNI | – | – | Inhibition of T cell receptor signaling [3]: potently inhibit T cell receptor (TCR) signaling
LYP300: truncation of LYP immediately C-terminal to the catalytic domain (amino acids 1−300) (protein, left off: HA, N-terminal, kept) MDQREILQKFLDEAQSKKITKEEFANEFLKLKRQSTKYKADKTYPTTVAEKPKNIKKNRYKDILPYDYSRVELSLITSDEDSSYINANFIKGVYGPKAYIATQGPLSTTLLDFWRMIWEYSVLIIVMACMEYEMGKKKCERYWAEPGEMQLEFGPFSVSCEAEKRKSDYIIRTLKVKFNSETRTIYQFHYKNWPDHDVPSSIDPILELIWDVRCYQEDDSVPICIHCSAGCGRTGVICAIDYTWMLLKDGIIPENFSVFSLIREMRTQRPSLVQTQEQYELVYNAVLELFKRQMDVIRDK | greatly increased phosphatase activity | greatly increased phosphatase activity | Oligomeric state by gel filtration [4]: elute as monomers
LYP300/S227: inactive mutant of LYP300 (protein, UniProt Q9Y2R2 1-300, looked up, fragment C227S) MDQREILQKFLDEAQSKKITKEEFANEFLKLKRQSTKYKADKTYPTTVAEKPKNIKKNRYKDILPYDYSRVELSLITSDEDSSYINANFIKGVYGPKAYIATQGPLSTTLLDFWRMIWEYSVLIIVMACMEYEMGKKKCERYWAEPGEMQLEFGPFSVSCEAEKRKSDYIIRTLKVKFNSETRTIYQFHYKNWPDHDVPSSIDPILELIWDVRCYQEDDSVPICIHSSAGCGRTGVICAIDYTWMLLKDGIIPENFSVFSLIREMRTQRPSLVQTQEQYELVYNAVLELFKRQMDVIRDK | did not exhibit any activity | did not exhibit any activity | –
LYP320: LYP truncation, amino acids 1−320 (protein, left off: His6, end not stated, cleaved) MDQREILQKFLDEAQSKKITKEEFANEFLKLKRQSTKYKADKTYPTTVAEKPKNIKKNRYKDILPYDYSRVELSLITSDEDSSYINANFIKGVYGPKAYIATQGPLSTTLLDFWRMIWEYSVLIIVMACMEYEMGKKKCERYWAEPGEMQLEFGPFSVSCEAEKRKSDYIIRTLKVKFNSETRTIYQFHYKNWPDHDVPSSIDPILELIWDVRCYQEDDSVPICIHCSAGCGRTGVICAIDYTWMLLKDGIIPENFSVFSLIREMRTQRPSLVQTQEQYELVYNAVLELFKRQMDVIRDKHSGTESQAKHCIPEKNHTLQ | – | – | Activity relative to LYP300 on pTyr peptide (LYP [5]): consistently less active than LYP300; Activity relative to LYP300 on DiFMUP (LYP [6]): consistently less active than LYP300; Oligomeric state by gel filtration [4]: elute as monomers
